Experiment [1] concerns the target Bcl-2-like protein 1 (Homo sapiens, UniProt Q07817). Description: Binding affinity to recombinant Bcl-XL expressed in Escherichia coli BL21 by fluorescence polarization assay.
Experiment [2] addresses Apoptosis regulator Bcl-2 (Homo sapiens, UniProt P10415). As to the kind of experiment: Binding affinity to recombinant Bcl-2 expressed in Escherichia coli BL21 by fluorescence polarization assay. The method in brief: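 GST-Bcl-2 lacking C-terminal 21 residues, glutathione-resin purified, dialysed into 20 mM phosphate pH 7.4, 1 mM EDTA, 50 mM NaCl. Competition FP: fluorescein N-terminal Bak BH3 probe 15 nM, protein 1 µM, peptide final 10^-9 to 10^-4 M with 0.05% pluronic acid; 30 min room temperature; ex 485/em 535 nm, mP. EC50 from sigmoidal dose-response, n = 2, triplicate.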

Experiment [3] is described as follows: Selectivity ratio of EC50 for recombinant Bcl-2 to EC50 for recombinant Bcl-XL.

From ChEMBL document CHEMBL1141655, “Structure-activity relationships of Bak derived peptides: affinity and specificity modulations by amino acid replacement” (Eur J Med Chem, 2008) come the findings set out here.

Apoptosis regulator Bcl-2, sequence (P10415 whole entry): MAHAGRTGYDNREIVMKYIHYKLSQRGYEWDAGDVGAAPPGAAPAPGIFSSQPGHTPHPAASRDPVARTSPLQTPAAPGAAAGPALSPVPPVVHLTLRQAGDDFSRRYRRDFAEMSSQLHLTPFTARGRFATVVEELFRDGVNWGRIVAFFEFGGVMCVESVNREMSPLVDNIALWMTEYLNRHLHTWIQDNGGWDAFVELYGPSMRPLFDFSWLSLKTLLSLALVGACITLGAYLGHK
Bcl-2-like protein 1, sequence (Q07817 whole entry): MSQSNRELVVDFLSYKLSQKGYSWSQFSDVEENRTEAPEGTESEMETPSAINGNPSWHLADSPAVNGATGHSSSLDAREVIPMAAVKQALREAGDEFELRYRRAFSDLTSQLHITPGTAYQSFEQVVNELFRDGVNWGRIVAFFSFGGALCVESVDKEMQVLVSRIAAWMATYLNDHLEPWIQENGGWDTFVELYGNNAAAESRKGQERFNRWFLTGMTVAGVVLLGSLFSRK

Take `CC[C@H](C)[C@H](NC(=O)[C@H](C)NC(=O)[C@H](CCSC)NC(=O)[C@H](CCC(N)=O)NC(=O)[C@H](CCCN=C(N)N)NC(=O)CNC(=O)[C@@H](NC(=O)[C@H](CCC(N)=O)NC(=O)CN)C(C)C)C(=O)N[C@H](C(=O)NCC(=O)N[C@@H](CC(=O)O)C(=O)N[C@@H](CC(=O)O)C(=O)N[C@H](C(=O)N[C@@H](CC(N)=O)C(=O)N[C@@H](CCCN=C(N)N)C(=O)O)[C@@H](C)CC)[C@@H](C)CC`: the values for the concentration giving a half-maximal response (EC50) in experiment [1] and in experiment [2] were 1.43 µM and 29.9 µM, respectively.
As for `CC[C@H](C)[C@H](NC(=O)[C@H](C)NC(=O)[C@H](CC(C)C)NC(=O)[C@H](CCC(N)=O)NC(=O)[C@H](CCCNC(=N)N)NC(=O)CNC(=O)[C@@H](NC(=O)[C@H](CCC(N)=O)NC(=O)CN)C(C)C)C(=O)N[C@H](C(=O)NCC(=O)N[C@@H](CC(=O)O)C(=O)N[C@@H](CC(=O)O)C(=O)N[C@@H](Cc1ccc([N+](=O)[O-])cc1)C(=O)N[C@@H](CC(N)=O)C(=O)N[C@@H](CCCNC(=N)N)C(=O)O)[C@@H](C)CC`, the EC50 in experiment [1] was 0.594 µM; in experiment [2], 8.02 µM. The Ratio EC50 in experiment [3] came out at 13.
For `CC[C@H](C)[C@H](NC(=O)[C@H](C)NC(=O)[C@H](Cc1ccc2ccccc2c1)NC(=O)[C@H](CCC(N)=O)NC(=O)[C@H](CCCNC(=N)N)NC(=O)CNC(=O)[C@@H](NC(=O)[C@H](CCC(N)=O)NC(=O)CN)C(C)C)C(=O)N[C@H](C(=O)NCC(=O)N[C@@H](CC(=O)O)C(=O)N[C@@H](CC(=O)O)C(=O)N[C@H](C(=O)N[C@@H](CC(N)=O)C(=O)N[C@@H](CCCNC(=N)N)C(=O)O)[C@@H](C)CC)[C@@H](C)CC` the same measures were 0.127 µM, 17 µM and 133.
On the same counts, the results for `CC[C@H](C)[C@H](NC(=O)[C@H](C)NC(=O)[C@H](CC(C)C)NC(=O)[C@H](CCC(N)=O)NC(=O)[C@H](CCCNC(=N)N)NC(=O)CNC(=O)[C@@H](NC(=O)[C@H](CCC(N)=O)NC(=O)CN)C(C)C)C(=O)N[C@H](C(=O)NCC(=O)N[C@@H](CC(=O)O)C(=O)N[C@@H](CC(=O)O)C(=O)N[C@@H](Cc1ccc(Cl)cc1)C(=O)N[C@@H](CC(N)=O)C(=O)N[C@@H](CCCNC(=N)N)C(=O)O)[C@@H](C)CC` are 0.038 µM, 1.14 µM and 30.
For `CC[C@H](C)[C@H](NC(=O)[C@H](C)NC(=O)[C@H](CC(C)C)NC(=O)[C@H](CCC(N)=O)NC(=O)[C@H](CCCN=C(N)N)NC(=O)CNC(=O)[C@@H](NC(=O)[C@H](CCC(N)=O)NC(=O)CN)C(C)C)C(=O)N[C@@H](Cc1ccc(-c2ccccc2)cc1)C(=O)NCC(=O)N[C@@H](CC(=O)O)C(=O)N[C@@H](CC(=O)O)C(=O)N[C@H](C(=O)N[C@@H](CC(N)=O)C(=O)N[C@@H](CCCN=C(N)N)C(=O)O)[C@@H](C)CC`, the concentration for a half-maximal effect (EC50) in experiment [1] was determined as 1.25 µM; in experiment [2], 20.7 µM.
Regarding `CC[C@H](C)[C@H](NC(=O)[C@H](C)NC(=O)[C@H](CC(C)C)NC(=O)[C@H](CCC(N)=O)NC(=O)[C@H](CCCNC(=N)N)NC(=O)CNC(=O)[C@H](Cc1ccc2ccccc2c1)NC(=O)[C@H](CCC(N)=O)NC(=O)CN)C(=O)N[C@H](C(=O)NCC(=O)N[C@@H](CC(=O)O)C(=O)N[C@@H](CC(=O)O)C(=O)N[C@H](C(=O)N[C@@H](CC(N)=O)C(=O)N[C@@H](CCCNC(=N)N)C(=O)O)[C@@H](C)CC)[C@@H](C)CC`, the EC50 in experiment [1] came out at 0.35 µM; in experiment [2], 6.13 µM. For the same compound, the Ratio EC50 in experiment [3] was 17.
As for `CCCC[C@H](NC(=O)[C@H](CCC(N)=O)NC(=O)CN)C(=O)NCC(=O)N[C@@H](CCCN=C(N)N)C(=O)N[C@@H](CCC(N)=O)C(=O)N[C@@H](CC(C)C)C(=O)N[C@@H](C)C(=O)N[C@H](C(=O)N[C@H](C(=O)NCC(=O)N[C@@H](CC(=O)O)C(=O)N[C@@H](CC(=O)O)C(=O)N[C@H](C(=O)N[C@@H](CC(N)=O)C(=O)N[C@@H](CCCN=C(N)N)C(=O)O)[C@@H](C)CC)[C@@H](C)CC)[C@@H](C)CC`, the EC50 in experiment [1] was determined as 0.071 µM; in experiment [2] it was 0.757 µM.
For the compound `CC[C@H](C)[C@H](NC(=O)[C@H](C)NC(=O)[C@H](CC(C)C)NC(=O)[C@H](CCC(N)=O)NC(=O)[C@H](CCCNC(=N)N)NC(=O)CNC(=O)[C@@H](NC(=O)[C@H](CCC(N)=O)NC(=O)CN)C(C)C)C(=O)N[C@@H](Cc1c[nH]c2ccccc12)C(=O)NCC(=O)N[C@@H](CC(=O)O)C(=O)N[C@@H](CC(=O)O)C(=O)N[C@H](C(=O)N[C@@H](CC(N)=O)C(=O)N[C@@H](CCCNC(=N)N)C(=O)O)[C@@H](C)CC`, the EC50 in experiment [1] stood at 0.375 µM; in experiment [2], 2.8 µM. The Ratio EC50 in experiment [3] was found to be 7.
